Assay outcomes (PubChem)
Compounds with a hit are over-represented: about 2.2% of the library has one in this group of screens.
Apaf1 inhib = blocks human Apaf-1 apoptosome activity; O14727; reconstituted apoptosome caspase-3 activity, DEVD-Rh110 fluorescence; inhibition, % at 20 µM; 330,000 tested, 0.71% active; active = inhibition of at least 40% at 20 µM
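Material: reconstituted apoptosome with Apaf-1, cytochrome c, caspase-9, procaspase-3, dATP / Buffer or medium: pH 7.5 Hepes buffer with CHAPS, BSA, DTT / Also added: cytochrome c with DEVD-Rh110 / Schedule: compound with Apaf-1, dATP, procaspase-3 30 min, then 50 min reaction, room temperature / Technique: rhodamine 110 fluorescence at Ex 480/Em 540 nm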
SUMO HTRF inh = inhibitors of human SUMOylation (UBC9); HTRF SUMOylation assay, SAE1/SAE2 + UBC9, in vitro; inhibition, % at 35 µM; 290,000 tested, 0.36% active; in the data active = inhibition above about 50%, passing the limit was not always enough; inconclusive = no clear call, values can overlap the other calls
Target sequence (P63279 whole entry, looked up): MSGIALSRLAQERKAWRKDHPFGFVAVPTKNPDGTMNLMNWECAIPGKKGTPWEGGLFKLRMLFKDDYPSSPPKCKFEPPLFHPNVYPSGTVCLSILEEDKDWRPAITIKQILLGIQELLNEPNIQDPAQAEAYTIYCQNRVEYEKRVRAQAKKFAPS
PAD4 FP inh = blocks human protein arginine deiminase 4 | 330,000 tested, 0.41% active | recombinant PAD4, RCA probe fluorescence polarization | AID 485272 | inhibition, % at 6.36 µM;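 active = percent inhibition above a cutoff equal to the mean of all tested compounds plus 3 SD, cut at about 15% in these data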
GSTO1 counter = blocks human GSTO1 in RBBP9 counter-screen; P78417; recombinant GSTO1, activity-based probe fluorescence polarization; inhibition, % at 5.96 µM; 300,000 tested, 1.1% active;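 active = inhibition above the campaign mean inhibition plus 3 SD, cut at about 35% in these data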
Target sequence (P78417 whole entry, looked up): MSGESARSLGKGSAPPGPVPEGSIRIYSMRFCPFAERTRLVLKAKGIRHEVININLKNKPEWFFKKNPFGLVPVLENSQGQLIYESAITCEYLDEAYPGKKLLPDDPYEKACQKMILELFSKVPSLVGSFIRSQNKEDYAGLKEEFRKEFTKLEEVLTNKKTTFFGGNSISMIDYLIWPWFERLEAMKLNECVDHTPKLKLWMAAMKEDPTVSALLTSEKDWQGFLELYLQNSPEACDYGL
Rin1 Abl inh = inhibitors of human Rin1-Abl protein interaction | 360,000 tested, 0.4% active | inhibition, % at 7.35 µM | P00519+Q13671 | AID 588664 | TR-FRET Rin1/Abl binding, biochemical; in the data active = inhibition above about 5%, passing the limit was not always enough
UBC13 polyUb = inhibitors of human UBC13 polyubiquitin chain formation; P61088; TR-FRET; inhibition, % at 20 µM; 330,000 tested, 0.47% active; AID 485273; in the data active = inhibition above about 45%, passing the limit was not always enough; inconclusive = no clear call, values can overlap the other calls
Apaf-1 inh conf2 = Apaf-1 inhibition, single-dose confirmed. shares compounds with Apaf1 inhib. reconstituted apoptosome, caspase-3 DEVD-Rh110 fluorescence. inhibition, % at 20 µM. 1,800 tested, 25% active. AID 504614;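 active = mean inhibition of at least 40% at 20 µM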
Rh110 quench = interferes with Rh110 fluorescence, flagging false Apaf-1 inhibitors; shares compounds with Apaf1 inhib; Rh110 fluorescence interference, quenched caspase reaction; activation (fluorescence interference), % at 20 µM; 1,800 tested, under 10 active; AID 504615;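 active = signal rise of 40% or more at 20 µM, treated as a fluorescence artifact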
Fluor interf inh = counter-screen for Apaf-1 inhibitors: fluorescence interference, dose response. shares compounds with Apaf1 inhib. fluorescence interference counterscreen, Apaf-1 assay format. 460 tested, under 10 active. IC50, µM; call rule not given here
Of the large screens only hits and unclear results are named; the others gave an inactive call (follow-up assays come after a bar, where shown).

Cc1ccc(C(=O)Nn2c(N)c(S(=O)(=O)c3ccc(C)cc3)c3nc4ccccc4nc32)cc1	none
COc1ccc(NC(=O)CNC(=O)CC23CC4CC(CC(C4)C2)C3)c(OC)c1	none (no result: SUMO HTRF inh, PAD4 FP inh, GSTO1 counter)
COc1ccccc1C1Nc2cccc3cccc(c23)N1	Apaf1 inhib 51, GSTO1 counter 50 | Apaf-1 inh conf2 inactive | Rh110 quench inactive
Cc1cc(N2CCN(C)CC2)nc2ccc(NC(=S)N3CCCCC3)cc12	none (no result: Apaf1 inhib, PAD4 FP inh, GSTO1 counter, UBC13 polyUb)
CC(C)(C)c1ccc(-c2nn(CCC#N)cc2/C=N/O)cc1	Apaf1 inhib 50 | Apaf-1 inh conf2 inactive | Rh110 quench inactive
CCOC(=O)C1CCN(S(=O)(=O)c2ccc3c4c2CC(=O)N4CC(C)S3)CC1 (configuration not stated)	Apaf1 inhib 44 | Apaf-1 inh conf2 inactive | Rh110 quench inactive
COc1ccc2[nH]c(=O)c(CNc3ccccc3OC)cc2c1	Apaf1 inhib 51 | Apaf-1 inh conf2 43 | Rh110 quench inactive | Fluor interf inh inactive
O=C(c1cccc(S(=O)(=O)NCc2ccccc2)c1)N1CCN(c2cccc(C(F)(F)F)c2)CC1	Apaf1 inhib 44 | Apaf-1 inh conf2 inactive | Rh110 quench inactive
CN1CCCC1CCNc1ccc2sc3ccccc3c(=O)c2c1 (configuration not stated)	Apaf1 inhib 44 (no result: SUMO HTRF inh) | Apaf-1 inh conf2 inactive | Rh110 quench inactive
Cc1ccc(S(=O)(=O)N2CCN(C(=O)CCOc3cc(C)ccc3C)CC2)cc1	Apaf1 inhib 40 (no result: SUMO HTRF inh, GSTO1 counter) | Apaf-1 inh conf2 inactive | Rh110 quench inactive
COC(=O)c1ccc2c(=O)n(Cc3ccc(C(=O)NCCCN4CCC(C)CC4)cc3)c(=S)[nH]c2c1	none
O=C1CCCN1CCCNc1nc(NCc2ccccc2)nc2ccsc12	none (no result: Apaf1 inhib, SUMO HTRF inh, PAD4 FP inh, GSTO1 counter, UBC13 polyUb)
O=C(C[n+]1cccc(C(=O)N/N=C/c2ccc(Br)cc2)c1)c1ccccc1	Apaf1 inhib 50 (no result: SUMO HTRF inh, GSTO1 counter) | Apaf-1 inh conf2 inactive | Rh110 quench inactive
CCC(=C(c1ccccc1)c1ccc(OCCN(C)C)cc1)c1ccccc1	none (no result: Apaf1 inhib, SUMO HTRF inh, PAD4 FP inh, GSTO1 counter, UBC13 polyUb)
COc1ccc(C)cc1S(=O)(=O)N1CCCC(N2CCN(c3ccccc3)CC2)C1 (configuration not stated)	none (no result: Apaf1 inhib, SUMO HTRF inh, PAD4 FP inh, GSTO1 counter, UBC13 polyUb)
Nc1c(C(=O)Nc2ccccc2)sc2nc3c(c(-c4ccco4)c12)CCC3	none
CCOC(=O)CCNC(=O)N1CCCC(C(=O)c2cc(C)c(OC)c(C)c2)C1 (configuration not stated)	none
CCOC(=O)c1nn(-c2ccc(C)c(C)c2)c(=O)c2c(N)scc12	Apaf1 inhib 56 | Apaf-1 inh conf2 41 | Rh110 quench inactive | Fluor interf inh inactive
CCOc1cc(/C=C/c2nc3cc(C)c(C)cc3s2)ccc1OCC(=O)N1CCOCC1	Apaf1 inhib 45 | Apaf-1 inh conf2 inactive | Rh110 quench inactive
CCC/C(=C1/c2ccccc2C(=O)N1c1ccccc1)c1cnc(OC)nc1	Apaf1 inhib 41 (no result: SUMO HTRF inh, GSTO1 counter) | Apaf-1 inh conf2 inactive | Rh110 quench inactive
CCOc1ccccc1N1CCN(C(=O)C2c3ccccc3Oc3ccccc32)CC1	Apaf1 inhib 41 | Apaf-1 inh conf2 40 | Rh110 quench inactive | Fluor interf inh inactive
COc1ccc(-c2oc(=O)c3cc(OC)c(OC)cc3c2C#CCCCO)cc1	none (no result: SUMO HTRF inh, GSTO1 counter)
O=C(CSCc1ccc(Cl)cc1)NN=C1CCCC1	none
Cc1noc(C)c1NC(=O)N(C)C[C@@H]1Oc2ncc(Br)cc2C(=O)N([C@@H](C)CO)C[C@@H]1C	none (no result: Apaf1 inhib, SUMO HTRF inh, PAD4 FP inh, GSTO1 counter, UBC13 polyUb)
O=C(c1cccc(S(=O)(=O)NCc2ccccc2)c1)N1CCN(c2ccccc2)CC1	none (no result: SUMO HTRF inh, GSTO1 counter)
COc1ccc(S(=O)(=O)NC(=O)C2(C)CCN2C(=O)Cc2cccc3ccccc23)cc1 (configuration not stated)	none (no result: Apaf1 inhib, SUMO HTRF inh, PAD4 FP inh, GSTO1 counter, UBC13 polyUb)
O=C(CNc1cccc2ccccc12)N/N=C/c1ccccn1	Apaf1 inhib 48 | Apaf-1 inh conf2 inactive | Rh110 quench inactive
Cc1ccc(OCc2cc(C(=O)N3CCC(C(O)C(C)C)CC3)no2)cc1C (configuration not stated)	none
COc1ccccc1NS(=O)(=O)c1ccc2[nH]c(=S)oc2c1	none (no result: SUMO HTRF inh, GSTO1 counter)
O=C(Nc1ccccc1)OCCN1CCOCC1	none (no result: Apaf1 inhib, SUMO HTRF inh, PAD4 FP inh, GSTO1 counter, UBC13 polyUb)
